Test results taken from ChEMBL document CHEMBL1828626, “Thiazolyl N-benzyl-substituted acetamide derivatives: synthesis, Src kinase inhibitory and anticancer activities” (2011).
The source made the active and inactive calls. No cut-off for these calls is given here.

Columns and labels:
SYF = test: Inhibition of constitutively active human c-Src527F mutant-induced growth inhibition in src, yes and fyn-deficient mouse SYF cells after 2 days by MTT assay; format: cell-based
In short: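 SYF cells (Src/Yes/Fyn knockout) re-expressing c-Src527F were plated at 3500 cells/well in DMEM/10% FBS overnight. Compound was added as a 5-point 2-fold serial dilution in triplicate for 2 days at 37 °C, 5% CO2. GI50 comes from growth % = (T−T0)/(C−T0) × 100, with T0 from day-zero wells.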

HT-29 = test: Antiproliferative activity against c-Src overexpressing human HT-29 cells at 50 uM after 24 to 72 hrs relative to control; format: functional
In short: (§1)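 Cells cultured in EMEM (HT-29, BT-20) or RPMI (CCRF-CEM) with 10% FBS at 37 °C, 5% CO2. Seeded at 5000 cells/well and treated 72 h after seeding with 50 μM compound, in triplicate, for 24-72 h. CellTiter 96 AQueous One reagent added for 1 h; formazan A490. Survival is (treated − medium blank)/(untreated control − blank) × 100%.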

NIH3T3 = test: Inhibition of constitutively active human c-SRC527F mutant-induced growth inhibition in mouse NIH3T3 cells after 3 days by MTT assay; format: cell-based
In short: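 NIH3T3 cells carrying constitutively active human c-Src527F were seeded at 4500 cells/well in DMEM/10% FBS and left overnight. They were then exposed for 3 days at 37 °C to a 5-point 2-fold dilution series (n = 3). Growth % = (T−T0)/(C−T0) × 100; GI50 taken from curves.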

CCRF-CEM [1] = test: Antiproliferative activity against human CCRF-CEM cells at 50 uM after 72 hrs relative to control; format: functional; in short: as §1
BT-20 [2] = test: Antiproliferative activity against human BT20 cells at 50 uM after 72 hrs relative to control; format: functional; in short: as §1
BT-20 [3] = test: Antiproliferative activity against human BT20 cells at 10 uM after 72 hrs relative to control; format: functional, cell-based
In short: (§2)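 BT-20 in EMEM or CCRF-CEM in RPMI, with 10% FBS, at 37 °C, 5% CO2. Seeded at 5000 cells/well and exposed 72 h after seeding to 10 μM agent, in triplicate. Readout is CellTiter 96 AQueous One, 1 h, A490. Growth is given as percent of untreated control after medium-blank subtraction.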

CCRF-CEM [4] = test: Antiproliferative activity against human CCRF-CEM cells at 10 uM after 72 hrs relative to control; format: functional, cell-based; in short: as §2

Compound	GI50 (SYF) [µM]	Activity (HT-29) [%]	GI50 (NIH3T3) [µM]	Activity (CCRF-CEM [1]) [%]	Activity (BT-20 [2]) [%]	Activity (BT-20 [3])	Activity (CCRF-CEM [4])
Cc1ccc(CNC(=O)Cc2csc(-c3ccc(OCCN4CCOCC4)cc3)n2)cc1	7.23	54	4.76	61	–	–	–
O=C(Cc1csc(-c2ccc(OCCN3CCOCC3)cc2)n1)NCc1ccc(F)cc1	2.51	54	1.49	71	–	–	–
O=C(Cc1ccc(-c2ccc(OCCN3CCOCC3)cc2)cn1)NCc1ccccc1	0.039	–	0.023	–	–	–	–
O=C(Cc1csc(-c2ccc(OCCN3CCOCC3)cc2)n1)NCc1ccccc1Cl	13	–	7.93	30	30	–	–
O=C(Cc1csc(-c2ccc(OCCN3CCOCC3)cc2)n1)NCc1ccccc1	2.3	–	1.34	30	30	–	–
O=C(Cc1csc(-c2ccc(OCCN3CCOCC3)cc2)n1)NCc1ccc(Cl)c(Cl)c1	12.5	54	12.3	69	–	–	–
COc1cccc2c1C(=O)c1c(O)c3c(c(O)c1C2=O)C[C@@](O)(C(=O)CO)C[C@@H]3O[C@H]1C[C@H](N)[C@H](O)[C@H](C)O1	–	–	–	–	–	Active	Active
